By IC50 is commonly meant the concentration that inhibits the measured activity by half.

Activity calls are given as the source filed them. No cut-off for these calls is given here.

One molecule from ChEMBL document CHEMBL4043182, “On the synthesis of quinone-based BODIPY hybrids: New insights on antitumor activity and mechanism of action in cancer cells” (Bioorg Med Chem Lett, 2017) can be followed below.

For data set [1], the system named is SF-295. The experiment in a line: Cytotoxicity against human SF295 cells after 24 hrs in absence of GSH-OEt by MTT assay. It counts as functional, cell-based. The conditions noted are these: SF-295, 24 h. The gist of the method: (§1)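 24 h MTT exposure (0.04–40.92 µM in 0.1% DMSO), with or without co-treatment with GSH ethyl ester (15 mM) to gauge the ROS contribution. MTT was 0.5 mg/mL for 3 h, with formazan dissolved in DMSO and absorbance at 595 nm expressed as % of control. Triplicate, repeated at least three times.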
A general note: Tetrazolium assays rely on reduction of a dye to a coloured formazan, in cell work by metabolically active cells.

In data set [2] the test system is SF-295. Kind of data set: Geno-toxicity in human SF295 cells assessed as induction of DNA damage at 2.5 to 10 uM after 24 hrs in absence of NAC by alkaline comet assay. It is filed as functional, cell-based. In short, it runs like this: (§2)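 Alkaline comet assay after 24 h at 2.5, 5 and 10 µM, with or without 24 h pretreatment with 5 mM NAC. Cells were trypsinized and embedded in 0.75% low-melting agarose, then lysed at pH 10, 4 °C, ≥1 h. DNA was unwound 20 min at pH >13 and electrophoresed 20 min at 25 V, 300 mA (0.86 V/cm), then stained with ethidium bromide. 100 cells (2 slides) were scored in classes 0–4 for a damage index. Mean ± SEM, three independent experiments in triplicate.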

Data set [3] concerns SF-295. The experiment in a line: Induction of lipid peroxidation in human SF295 cells assessed as increase in MDA levels at 2.5 to 10 uM after 24 hrs in absence of NAC by TBARS assay. It counts as functional, cell-based. In short, it runs like this: (§3)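 TBARS: cells were exposed 24 h, with or without 24 h prior 5 mM NAC, and lysed in Tris-HCl. Lysate was heated with TCA/0.25 M HCl and 6.7 mg/mL TBA for 15 min at 100 °C, centrifuged, and read at 532 nm. Hydrolyzed tetramethoxypropane served as standard, with values normalized to protein. H2O2 (10 µM) was the positive control. Three independent experiments in triplicate; ANOVA/Tukey.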

The subject of the next data set is SW-620. Kind of data set: Antiproliferative activity against human SW620 cells after 72 hrs by MTT assay. It is filed as functional, cell-based. The note with it: SW-620, 72 h. In short, it runs like this: (§4)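 MTT reduction: cancer lines plated at 0.7×10^5 to 0.3×10^6 cells/well, V79 and L929 fibroblasts at 0.5×10^5 cells/well. Compounds in DMSO (0.1%) were given for 24 h at 0.04–40.92 µM or 72 h at 0.04–8.19 µM. Fresh medium with 0.5 mg/mL MTT was added for 3 h, then formazan was dissolved in DMSO and read at 595 nm as % of control. IC50 came from nonlinear regression with 95% CI. Doxorubicin (0.001–1.06 µM) was the positive control. Triplicate, ≥3 repeats.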

Data set [4] relates to SF-295. The experiment in a line: Induction of oxidative stress in human SF295 cells assessed as total GSSG levels at 5 uM after 24 hrs by spectrophotometric analysis (reference value: 1.31 +/- 0.55 microg/mg). It is filed as functional.
In data set [5] the test system is SF-295. Kind of data set: Induction of oxidative stress in human SF295 cells assessed as GSH to GSSG ratio at 5 uM after 24 hrs by spectrophotometric analysis (reference value: 2.34 +/- 0.56 microg/mg). It is filed as functional.
Data set [6] concerns HCT-116. Kind of data set: Geno-toxicity in human HCT116 cells assessed as induction of DNA damage at 2.5 to 10 uM after 24 hrs in absence of NAC by alkaline comet assay. It is filed as functional, cell-based. In short, it runs like this:
as §2

Data set [7] concerns HCT-116. The experiment in a line: Induction of oxidative stress in human HCT116 cells assessed as GSH to GSSG ratio at 5 uM after 24 hrs by spectrophotometric analysis (reference value: 3.09 +/- 0.33 microg/mg). It counts as functional.
The subject of data set [8] is L929. Kind of data set: Induction of oxidative stress in mouse L929 cells assessed as total GSSG levels at 5 uM after 24 hrs by spectrophotometric analysis (reference value: 1.05 +/- 0.33 microg/mg). It counts as cell-based. The conditions noted are these: l929, 24 h.
Data set [9] is described as follows: Selectivity index, ratio of IC50 for mouse L929 cells to IC50 for human SF295 cells. It is filed as functional. In short, it runs like this: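 Selectivity index is the ratio of the IC50 in a non-cancer murine line (V79 or L929) to the IC50 in the cancer line. […] MTT was 0.5 mg/mL for 3 h, formazan dissolved in DMSO and read at 595 nm as % of control. IC50s were derived by nonlinear regression; triplicate, at least three repeats.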

The test system of data set [10] is SF-295. Kind of data set: Cytotoxicity against human SF295 cells after 24 hrs in presence of GSH-OEt by MTT assay. It counts as functional, cell-based. The conditions noted are these: SF-295, 24 h. The gist of the method: as §1
Data set [11] deals with SF-295. The experiment in a line: Antiproliferative activity against human SF295 cells after 72 hrs by MTT assay. The conditions noted are these: SF-295, 72 h. It is filed as functional, cell-based. The gist of the method: as §4
The next data set relates to PC-3. The experiment in a line: Induction of lipid peroxidation in human PC3 cells assessed as increase in MDA levels at 2.5 to 10 uM treated 24 hrs post NAC addition measured after 24 hrs by TBARS assay. It counts as functional, cell-based. In short, it runs like this: as §3
For data set [12], the system named is SF-295. The experiment in a line: Induction of oxidative stress in human SF295 cells assessed as total GSH levels at 5 uM after 24 hrs by spectrophotometric analysis (reference value: 3.16 +/- 0.21 microg/mg). It counts as functional.
Data set [13] deals with HCT-116. Kind of data set: Cytotoxicity against human HCT116 cells after 24 hrs in presence of GSH-OEt by MTT assay. It counts as functional, cell-based. The note with it: HCT-116, 24 h. In short, it runs like this:
as §1

Data set [14] is described as follows: Drug uptake in lysosomes of human PC3 cells at 5 uM after 10 mins by LysoTracker Red dye-based confocal microscopic analysis. It is filed as ADME, cell-based. The conditions noted are these: pc-3, 10 min. The gist of the method:
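PC3 cells were grown in DMEM with 10% FBS, antibiotics and 2 mM L-glutamine at 37 °C, 5% CO2. Cells were incubated with compound (5 µM) plus LysoTracker Red or MitoTracker Red for 10 min at 37 °C. Live cells were imaged in phenol red-free DMEM by confocal microscopy with a 40X oil objective, exciting at 488 nm (compound) and 543 nm (tracker dyes).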

Data set [15] deals with L929. Kind of data set: Induction of lipid peroxidation in mouse L929 cells assessed as increase in MDA levels at 2.5 to 10 uM treated 24 hrs post NAC addition measured after 24 hrs by TBARS assay. It counts as cell-based. The note with it: l929, 24 h. In short, it runs like this: as §3
For data set [16], the system named is SF-295. Kind of data set: Induction of oxidative stress in human SF295 cells assessed as total GSSG levels at 5 uM treated 24 hrs post NAC addition measured after 24 hrs by spectrophotometric analysis (reference value: 1.31 +/- 0.55 microg/mg). It is filed as functional. In short, it runs like this:
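Cells were pretreated 24 h with 5 mM NAC, then exposed 24 h to test compound at 5 µM. Controls received 0.1% DMSO. Extracts were prepared by sonication and HClO4 precipitation, then neutralized with KOH. Total glutathione was read by DTNB/glutathione reductase/NADPH rate at 412 nm. GSSG was measured after 4-vinylpyridine (0.1%, 1 h, RT) and GSH derived by difference. Values are normalized to protein, triplicates, three independent runs.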

Data set [17] concerns HCT-116. Kind of data set: Induction of oxidative stress in human HCT116 cells assessed as total intracellular thiol levels at 5 uM after 24 hrs by spectrophotometric analysis (reference value: 5.02 +/- 0.91 microg/mg). It counts as functional.
Data set [18] concerns HCT-116. The experiment in a line: Antiproliferative activity against human HCT116 cells after 72 hrs by MTT assay. It counts as functional, cell-based. The note with it: HCT-116, 72 h. The gist of the method:
as §4

The subject of data set [19] is HCT-116. Kind of data set: Cytotoxicity against human HCT116 cells after 24 hrs in absence of GSH-OEt by MTT assay. It counts as functional, cell-based. The conditions noted are these: HCT-116, 24 h. The gist of the method: as §1
In data set [20] the test system is L929. The experiment in a line: Induction of oxidative stress in mouse L929 cells assessed as total intracellular thiol levels at 5 uM after 24 hrs by spectrophotometric analysis (reference value: 4.87 +/- 0.25 microg/mg). It counts as cell-based. The note with it: l929, 24 h.

On to `CC1(C)OC2=C(C(=O)C(=O)c3ccccc32)C1n1cc(CNC2=[N+]3C(=C(c4ccccc4)c4ccc(Cl)n4[B-]3(F)F)C=C2)nn1` (configuration not stated), for which the IC50 with SF-295 [1] turned out to be 1.96 µM; with SW-620, 0.68 µM; with SF-295 [10], 9.81 µM; with SF-295 [11], 0.28 µM; in the data set on HCT-116 [13], 14.2 µM; in the data set with HCT-116 [18] it was 0.32 µM. The same molecule yielded a half-maximal inhibitory concentration (IC50) in the data set with HCT-116 [19] of 5.28 µM. The outcome with SF-295 [2], in the data set on SF-295 [3] and with HCT-116 [6] was Active. For the same molecule, the Activity with SF-295 [4] is 2.09 µg/mg; with SF-295 [5] it was 0.39 µg/mg; in the data set on HCT-116 [7] it was 0.56 µg/mg; in the data set with L929 [8], 2.27 µg/mg; in the data set with SF-295 [12] it was 1.31 µg/mg; in the data set with L929 [15], “Non-Toxic”. Also, the Activity is 1.21 µg/mg in the data set with SF-295 [16], 3.81 µg/mg in the data set with HCT-116 [17] and 3.5 µg/mg in the data set with L929 [20]. Further, in [9], the “Ratio IC50” value worked out at 3. Besides, the outcome with PC-3 was inactive. Besides, the Drug uptake result in data set [14] is “Metabolite_Notdetected”.
